Data: ChEMBL document CHEMBL1909525, “Synthesis and anticonvulsant activity of novel 2,6-diketopiperazine derivatives. Part 1: perhydropyrrole[1,2-a]pyrazines” (Eur J Med Chem, 2011)
Calls of active or inactive are those of the source.

Tests used:
Mus musculus [1] = experiment: Anticonvulsant activity in albino Carworth Farms No.1 mouse assessed as protection against subcutaneous metrazol-induced seizure at 100 mg/kg, ip after 4 hrs; type: functional, organism-based; parameters: dose 100 mg/kg
How it was run: (§1)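 Mouse scMET test. Compound given i.p. (30, 100 or 300 mg/kg) in 0.5% methylcellulose. Pentylenetetrazole 85 mg/kg (CD97) given s.c. at 0.5 or 4 h, then mice observed for 30 min. Protection is absence of clonic spasms; scored as protected/tested.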

Mus musculus [2] = experiment: Anticonvulsant activity in albino Carworth Farms No.1 mouse assessed as protection against subcutaneous metrazol-induced seizure at 300 mg/kg, ip after 0.5 hrs; type: functional, organism-based; parameters: dose 300 mg/kg; how it was run: as §1
Rattus norvegicus = species: Rattus norvegicus; experiment: Inhibition of voltage-gated sodium channel in Wistar rat cerebral prefrontal coronal slices assessed as decrease of 10 Hz current-induced current amplitude at 10 to 100 uM after 5 mins by whole cell voltage clamp method
How it was run: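 Na+ currents recorded by whole-cell voltage clamp in dispersed mPFC cells from coronal prefrontal slices of 3-week-old male Wistar rats. TEA-based bath, pH 7.4. Trains of 100 pulses at 10 Hz, each a step to -20 mV after a -100 mV prepulse. Amplitude decline over the train compared between control and 5 min compound application; n = 3.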

O=C1NC(=O)[C@@H]2CCCN2[C@H]1c1ccccc1
inactive: Activity (Mus musculus [1]) | Activity (Mus musculus [2]) | inhibition (Rattus norvegicus)
